In ChEMBL document CHEMBL2177098, “Synthesis and evaluation of novel ¹⁸F labeled 2-pyridinylbenzoxazole and 2-pyridinylbenzothiazole derivatives as ligands for positron emission tomography (PET) imaging of β-amyloid plaques” (J Med Chem, 2012) one finds Activity and Ki data, which are given here for one compound.

The structures appear in SMILES notation. Active and inactive are the calls of the source. The calls are words filed in the database; no cut-off is given here.

Assay [1] concerns the target Amyloid-beta precursor protein (Homo sapiens) (UniProt P05067). The assay is described as follows: Binding affinity to amyloid beta plaques in Alzheimer patient brain at 370 KBq/100 ul after 1 hr by autoradiographic analysis. The conditions noted are these: tested as the 18F-labelled form.
Assay [2] is described as follows: Displacement of [125I]-IMPY from amyloid beta (1 to 42) fibrils after 2 hrs by gamma-counting analysis. The method, boiled down: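 Competition binding with aggregated Aβ1-42 fibrils and [125I]IMPY (60000−100000 cpm/100 μL) in 0.05% BSA (1 mL total); inhibitors 10⁻⁴−10^−8.5 M in ethanol. Incubated 37 °C for 2 h, then GF/B vacuum filtration with PBS (0.02 M, pH 7.4) washes and γ counting. Three repeats; IC50 converted to Ki by Cheng−Prusoff.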
For orientation: Loss of bound radioactivity is the signal in a displacement assay; it reports binding, not function.

The species named for assay [3] is Mus musculus. The assay is described as follows: Binding affinity to amyloid beta plaques in transgenic C57BL6 mouse cortex expressing APP Swedish mutant/PSEN1 at 370 KBq/100 ul after 1 hr by autoradiographic analysis. The conditions noted are these: tested as the 18F-labelled form. The method, boiled down: (§1)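 Paraffin brain sections from 12-month-old Tg mice (C57BL6, APPswe/PSEN1) and age-matched controls, deparaffinized through xylene and graded ethanol, then PBS (0.2 M, pH 7.4) 30 min. Incubated with 18F tracer (370 KBq per 100 μL) 1 h at room temperature, washed in 40% EtOH, rinsed in water, then phosphor plate exposure 2 h. The same sections were afterwards stained with 0.125% thioflavin S in 10% EtOH for 3 min and washed in 40% EtOH.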

The species named for assay [4] is Mus musculus. The assay is described as follows: Binding affinity to amyloid beta plaques in transgenic C57BL6 mouse hippocampus expressing APP Swedish mutant/PSEN1 at 370 KBq/100 ul after 1 hr by autoradiographic analysis. The assay is classed as tissue-based. As to conditions: tested as the 18F-labelled form. The method, boiled down:
as §1

The species named for assay [5] is Mus musculus. The assay is described as follows: Binding affinity to amyloid beta plaques in transgenic C57BL6 mouse cortex expressing APP Swedish mutant/PSEN1 at 370 KBq/100 ul after 1 hr by thioflavinS-staining method. As to conditions: tested as the 18F-labelled form. The method, boiled down: as §1
The species entered for assay [6] is Mus musculus. The assay is described as follows: Binding affinity to amyloid beta plaques in transgenic C57BL6 mouse hippocampus expressing APP Swedish mutant/PSEN1 at 370 KBq/100 ul after 1 hr by thioflavinS-staining method. The assay is classed as tissue-based. The conditions noted are these: tested as the 18F-labelled form. The method, boiled down:
as §1

Chain of Amyloid-beta precursor protein (Homo sapiens) (P05067 whole entry): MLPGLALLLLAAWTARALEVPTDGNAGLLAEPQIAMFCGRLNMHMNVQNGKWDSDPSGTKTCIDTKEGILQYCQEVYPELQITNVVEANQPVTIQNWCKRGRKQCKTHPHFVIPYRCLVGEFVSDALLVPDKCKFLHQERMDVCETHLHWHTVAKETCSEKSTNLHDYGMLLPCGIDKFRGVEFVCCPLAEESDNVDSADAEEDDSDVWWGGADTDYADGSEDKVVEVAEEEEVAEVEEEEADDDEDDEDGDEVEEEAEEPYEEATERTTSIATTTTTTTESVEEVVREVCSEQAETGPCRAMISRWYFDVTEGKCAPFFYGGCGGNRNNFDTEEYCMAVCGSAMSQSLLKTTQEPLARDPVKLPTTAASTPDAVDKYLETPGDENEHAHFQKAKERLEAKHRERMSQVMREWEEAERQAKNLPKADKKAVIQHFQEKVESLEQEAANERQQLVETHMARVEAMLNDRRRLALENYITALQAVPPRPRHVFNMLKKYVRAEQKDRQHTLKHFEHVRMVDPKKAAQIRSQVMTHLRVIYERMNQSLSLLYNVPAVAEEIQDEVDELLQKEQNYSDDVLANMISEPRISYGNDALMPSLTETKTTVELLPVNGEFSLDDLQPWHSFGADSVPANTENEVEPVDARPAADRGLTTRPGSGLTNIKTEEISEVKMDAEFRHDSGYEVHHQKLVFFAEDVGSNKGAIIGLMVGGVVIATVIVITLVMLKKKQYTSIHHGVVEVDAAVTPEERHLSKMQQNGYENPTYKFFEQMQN

As for `CNc1ccc(-c2nc3cc(OCCOCCOCCF)ccc3o2)cn1`, the outcome (in assay [1]; in the assay filed under Mus musculus [3]; in the assay filed under Mus musculus [4]; in the assay filed under Mus musculus [5]; in the assay listed under Mus musculus [6]) was Active. For the same compound, in assay [2], affinity was put at a Ki of 76.9 nM.
